# Rows were chosen to be rich in hits. Some 4.2% of all compounds tested hit in one or more screens of this group.
# HDAC3 inhib – blocks human histone deacetylase 3; 0.15% of 320,000 active; inhibition, % at 8.3 µM; recombinant HDAC3, fluorogenic peptide/trypsin coupled, fluorescence; AID 2718; O15379; in the data active = inhibition above about 26%, passing the limit was not always enough
# AHR act – activators of human aryl hydrocarbon receptor. 2.5% of 320,000 active. AID 2796. activation, % at 5 µM. AHR-responsive luciferase reporter cells, luminescence. P35869; in the data active = activation above about 47%;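 also: 0% = vehicle wells and 100% = reference agonist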
# Target sequence (P35869 whole entry, looked up): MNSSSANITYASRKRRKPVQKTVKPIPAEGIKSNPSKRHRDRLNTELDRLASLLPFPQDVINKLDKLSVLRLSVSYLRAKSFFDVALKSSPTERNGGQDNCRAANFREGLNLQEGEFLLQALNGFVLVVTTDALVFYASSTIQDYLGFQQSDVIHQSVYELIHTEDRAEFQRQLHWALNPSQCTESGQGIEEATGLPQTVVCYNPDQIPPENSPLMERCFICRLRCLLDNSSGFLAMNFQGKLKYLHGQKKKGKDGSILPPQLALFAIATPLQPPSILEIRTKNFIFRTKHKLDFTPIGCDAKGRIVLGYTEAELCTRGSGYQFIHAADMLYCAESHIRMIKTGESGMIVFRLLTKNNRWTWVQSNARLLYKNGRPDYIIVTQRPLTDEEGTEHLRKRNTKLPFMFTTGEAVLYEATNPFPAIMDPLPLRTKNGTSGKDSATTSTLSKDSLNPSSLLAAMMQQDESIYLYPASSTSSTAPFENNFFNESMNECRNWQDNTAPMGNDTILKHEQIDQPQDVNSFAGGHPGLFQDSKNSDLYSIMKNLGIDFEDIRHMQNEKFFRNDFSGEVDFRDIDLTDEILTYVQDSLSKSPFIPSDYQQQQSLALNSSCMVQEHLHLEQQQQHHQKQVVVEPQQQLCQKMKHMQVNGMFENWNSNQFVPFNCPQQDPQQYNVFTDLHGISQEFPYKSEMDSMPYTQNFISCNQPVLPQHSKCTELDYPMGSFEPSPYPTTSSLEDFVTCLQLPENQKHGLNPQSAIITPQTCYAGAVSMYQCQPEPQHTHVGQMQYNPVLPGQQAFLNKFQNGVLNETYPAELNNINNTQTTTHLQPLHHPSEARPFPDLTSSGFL
# CTSL1 counter – blocks F. hepatica cathepsin L1 in PFM18AAP counter-screen; recombinant F. hepatica cathepsin L1, Z-Leu-Arg-MCA fluorescence; inhibition, % at 5.96 µM; 0.49% of 300,000 active;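 active = inhibition above the mean of all tested compounds plus 3 SD, set per screening campaign, cut at about 17% in these data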;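 also: 0% = plate median of test compound wells and 100% = 1 µM Z-Phe-Ala-diazomethylketone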
# SENP1 inh – SENP1 (human) catalytic domain inhibition; recombinant SENP1 catalytic domain, CyPet-SUMO1-YPet FRET cleavage; 0.21% of 360,000 active; inhibition, % at 10 µM; AID 624204;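 active = inhibition at least 30% at 10 µM, raw YFP signal under a set limit, fluorescence ratio 0.5 to 1.5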;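 also: 0% = enzyme with DMSO and 100% = no enzyme wells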
#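 system = hSENP1 catalytic domain, recombinant | reagent = SFCypet-SUMO1-SFYpet substrate at 25 nM | doses = one dose per compound, 10 µM, 0.5% DMSO | incubation = enzyme reaction for 50 min at room temperature, dark | measured by = FRET, CFP and YFP emission | controls = no-enzyme low, enzyme-DMSO high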
# M18AAP inhibitor – PfM18AAP enzyme inhibition. recombinant PfM18AAP, H-Glu-NHMec fluorogenic cleavage. 1.2% of 290,000 active. AID 1822. inhibition, % at 7.35 µM;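 active = inhibition above the campaign mean inhibition over all tested compounds plus 3 SD, cut at about 28% in these data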;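 also: 0% = plate median of test compound wells and 100% = 2 mM ZnCl2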
# FXN GAA850 act – frataxin GAA850 promoter activation; activation, % at 6 µM; HEK293 lucGAA850 FXN promoter luciferase reporter, 24 h; percent of 10 µM SAHA response; 0.56% of 360,000 active;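 active = activation above the average of all compounds screened plus 3 SD, cutoff fixed separately per campaign, cut at about 7.5% in these data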;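 also: 0% = DMSO wells and 100% = 10 µM SAHA wells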
# * = called active by the depositor; ? = inconclusive; · = no result shown.
SMILES,HDAC3 inhib,AHR act,CTSL1 counter,SENP1 inh,M18AAP inhibitor,FXN GAA850 act
CC1=C(C(=O)N(C)C)CC(CC(=O)NCCN2CCOCC2)C(=O)N1Cc1ccc(F)cc1 (centres undefined),·,·,·,5.7,·,1.4
Cn1c(NCc2ccccc2O)nc2ccccc21,-0.4,-1.4,-0.9,0.4,-18.4,0.0
Cc1ccsc1/C=N/N=C/c1sccc1C,3.5,69.7*,4.7,1.3,0.1,2.2
N/C(=N\OC(=O)c1ccc2ccccc2c1)c1ccc(Br)cc1,·,21.2,-3.4,-0.6,-4.6,0.2
Cc1nc2cc(C(=O)O)ccc2s1,1.5,2.8,-3.2,0.4,30.3*,6.7
O=C(NCCc1c[nH]c2ccccc12)c1cncc(Br)c1,-4.1,49.3*,-1.3,-1.7,4.1,1.9
CCCOC(=O)c1c(NC(=O)C2CCCO2)sc(C(=O)OC)c1C (centres undefined),·,-1.4,-4.2,0.3,39.5*,2.5
O=c1cc(-c2ccccc2)nc(/C=C/c2ccccc2)[nH]1,-0.8,36.0,5.5,1.3,6.8,0.3
COc1ccc(-c2csc(C(C)(O)c3cccnc3)n2)cc1 (centres undefined),·,·,·,0.2,·,0.3
CC[C@@]1(C(=O)OC)N[C@H](CN(C)C(=O)c2ccccc2)[C@@H]2C(=O)N(Cc3ccccc3)C(=O)[C@@H]21,·,0.2,·,-0.6,·,-1.2
NS(=O)(=O)c1cccc(NC(=O)COC(=O)CN2C(=O)c3ccccc3C2=O)c1,-2.6,0.5,·,4.4,·,-1.0
CC(OC(=O)COc1cccc2c1OC(C)(C)C2)C(=O)Nc1ccc(S(N)(=O)=O)cc1 (centres undefined),?,-3.4,-5.3,4.1,·,1.3
COc1cc(CCN(C(C)=O)C2C(=O)Nc3ccccc3N=C2c2ccc3c(c2)OCO3)cc(OC)c1 (centres undefined),·,·,·,-0.6,·,·
CSc1ccccc1OCc1cc(C(=O)N2CCc3[nH]cnc3C2c2ccccn2)no1 (centres undefined),-6.4,0.8,-4.9,-5.2,-2.5,1.9
CCCCS(=O)(=O)NC(=O)C1(C)CCN1C(=O)C/C=C/c1ccccc1 (centres undefined),·,·,·,-1.2,·,-1.4
COCC(=O)Nc1c(C(=O)Nc2ccccc2OC)oc2ccccc12,-1.2,83.5*,-1.0,0.6,-4.3,2.1
CC[C@]12c3[nH]c4cc(-c5ccco5)ccc4c3CCN1C(=O)[C@@H](CC(=O)NC(C)(C)C)C[C@@H]2C(=O)N1CCN(C(=O)c2ccco2)CC1,·,·,·,-22.0,·,-2.8
CC(C)(C)N=C1NN=C(c2ccc(Cl)cc2)CS1,3.7,7.4,21.5*,-6.9,-1.7,-0.6
Clc1ccc(-c2nc(NCCCN3CCOCC3)c3ccccc3n2)cc1,-0.9,70.7*,2.3,-0.3,-1.1,1.3
CCc1ccccc1NC(=S)N1CCN(c2ccccc2F)CC1,-8.5,1.4,18.7*,8.9,-5.9,0.5
CCOc1ccccc1Nc1nc2ccccc2[nH]1,5.5,50.1*,-3.5,1.2,-8.6,1.9
Cc1cn([C@H]2C[C@H](O)[C@@H](CNCc3cccc(OC4CCCC4)c3)O2)c(=O)[nH]c1=O,·,·,·,1.0,·,2.4
COc1cc(CNC(=O)Nc2nnc([C@H]3C[C@H](O)[C@@H](CO)O3)s2)cc(OC)c1OC,·,·,·,1.6,·,-0.3
Cc1ccc(CONC(=O)c2ccc(Cl)cc2)cc1,-3.2,73.1*,·,1.4,·,0.3
CCc1ccc(S(=O)(=O)/N=C2\C=C(Nc3cccc(C(=O)O)c3)C(=O)c3ccccc32)cc1,6.9,18.6,50.6*,2.2,11.3,-0.7
CCCCn1c(SCC(=O)NCc2ccc(OC)c(C(=O)O)c2)nc2cc(S(N)(=O)=O)ccc21,5.5,-0.9,0.1,-1.9,-1.1,0.8
O=C1C=C(c2ccccc2)CC(/C=C/c2ccccc2)C1 (centres undefined),8.5,75.2*,3.9,1.6,6.4,0.4
N#C/C(=C\c1ccccc1C(F)(F)F)C(=O)Nc1ccccc1,7.9,6.0,4.9,0.6,-5.9,1.5
Oc1ccc(CCc2n[nH]c(=S)n2-c2ccc(F)cc2)cc1,7.2,0.7,0.4,0.9,28.5*,0.0
CC(=O)Nc1ccc(-c2ccnc3c2CC(C)(C(=O)Nc2ccc(C(C)C)cc2)O3)cc1 (centres undefined),·,·,·,0.5,·,-1.0

# Screens: PubChem BioAssay, several laboratories
